# CYP2C9 inhib = blockers of cytochrome P450 2C9 activity – biochemical, luminescence, ADME assay, primary screen. P11712. CYP2C9 Supersomes, luciferin-H conversion. inhibition, % at 5 µM. actives 20% (n = 96,000). AID 777, 2007;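 active = blocking of liver enzyme CYP2C9 beyond about 50% at 5 µM, limit read from the data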
# Target sequence (P11712 whole entry, looked up): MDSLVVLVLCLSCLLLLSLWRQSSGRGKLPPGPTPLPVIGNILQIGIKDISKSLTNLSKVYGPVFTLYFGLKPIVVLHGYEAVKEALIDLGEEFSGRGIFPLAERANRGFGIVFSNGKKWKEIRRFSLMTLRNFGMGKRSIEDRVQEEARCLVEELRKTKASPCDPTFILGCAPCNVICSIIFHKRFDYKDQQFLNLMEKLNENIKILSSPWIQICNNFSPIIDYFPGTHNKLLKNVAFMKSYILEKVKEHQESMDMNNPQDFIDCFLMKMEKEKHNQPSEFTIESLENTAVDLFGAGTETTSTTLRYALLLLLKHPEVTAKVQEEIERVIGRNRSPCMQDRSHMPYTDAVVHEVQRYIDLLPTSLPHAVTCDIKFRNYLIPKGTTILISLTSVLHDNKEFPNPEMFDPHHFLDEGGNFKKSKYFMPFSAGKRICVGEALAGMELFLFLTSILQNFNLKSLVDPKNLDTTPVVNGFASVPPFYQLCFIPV
# CYP2C19 inh = blockers of cytochrome P450 2C19 activity – biochemical, luminescence, ADME assay, primary screen; inhibition, % at 5 µM; actives 21% (n = 96,000); AID 778, 2007; CYP2C19 Supersomes, luciferin-H EGE luminescence, 30 min;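 active = CYP2C19 inhibition above a set limit at 5 µM in the primary screen, cut at about 50% in these data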;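 note: plate controls were negative control wells for no effect and 2.5 mM tranylcypromine positive control for full effect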
# Cav32 inh = Cav3.2 calcium influx blockers – cell-based, Fluo-4 calcium fluorescence, FDSS, MLSMR library, primary screen; Cav3.2-expressing cells; active compounds read low; actives 4% (n = 100,000); B-score at 10 µM;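 active = single-dose well whose peak fluorescence ratio is a statistical outlier from its plate by either plate-standardised score or position-corrected B-score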
# CYP2C9 activ = human CYP2C9 activators, primary screen, biochemical, luminescence | recombinant CYP2C9, luciferin-H conversion; active compounds read high; factor 1 = untreated enzyme, 0 = blocked | activation factor at 5 µM | actives 1.4% (n = 96,000) | AID 1024, 2008;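 active = activation factor of 2 or more for CYP2C9 at a 5 µM dose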;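 note: 0 = sulfaphenazole-blocked wells and 1 = vehicle-only wells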
# Rev-RRE block = HIV-1 Rev-RRE binding inhibitors, primary screen, biochemical, FRET, protein-RNA interaction. Rev peptide-RRE RNA binding. inhibition, % at 8 µM. actives 0.79% (n = 97,000). AID 704, 2007;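 active = inhibition above the screen-wide mean plus 3 SD, cut at about 35% in these data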;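 note: 0% = median DMSO wells and 100% = median Neomycin B control wells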
# Target sequence (P05866 whole entry, looked up): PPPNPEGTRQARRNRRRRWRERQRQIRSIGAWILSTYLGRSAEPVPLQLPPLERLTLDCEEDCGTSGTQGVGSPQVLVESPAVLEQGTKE
#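 Assay system: labelled RRE RNA duplex and labelled Rev peptide / Medium: HEPES pH 7.5 salt buffer with EDTA / Reagent: labelled Rev peptide / Schedule: 5 + 15 min at 25 °C / Signal: FRET, excitation 480 nm, emission 540 nm donor and 671 nm acceptor / Benchmarks: DMSO and neomycin B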
# CYP2C19 activ = human CYP2C19 activators, primary screen, biochemical, luminescence; activation factor at 5 µM; 96,000 tested, under 10 active; recombinant CYP2C19, luciferin-H EGE luminescence; active compounds read high; 0 = fully inhibited enzyme, 1 = untreated enzyme;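 active = activation factor of at least 2 at 5 µM in the primary screen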;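 note: 0 = wells with 2.5 mM tranylcypromine and 1 = vehicle-only wells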
# The depositor's hits bear a star; / = no result shown; [ ] = dose if it differs, or a comment. Only some compounds are listed: those with a hit (about 27% of all), similar ones and a draw of the others.
SMILES,CYP2C9 inhib,CYP2C19 inh,Cav32 inh,CYP2C9 activ,Rev-RRE block,CYP2C19 activ
CC(=O)c1ccc(OCCCC(=O)OCC(=O)N2CCN(c3ccccc3)CC2)cc1,15.6,14.0,0.256,0.8,9.7,0.9
CC(=O)N1N=C(c2ccncc2)OC12CCCC2,3.0,47.5,-0.186,1,7.0,0.5
CN(C)c1ccc(/C=C/c2ccncc2)cc1,78.5*,98.0*,-3.69,0.2,72.5*,0
COC(=O)c1sc2nc(N3CCCCC3)c3c(c2c1N)CCCC3,71.9*,37.1,-0.714,0.3,5.0,0.6
Cn1nc(-c2ccccc2)c(C(O)c2ccc(Cl)cc2)c1Cl (stereo unspecified),88.5*,95.2*,/,0.1,12.4,0
Cc1ncc2c(c1OC(=O)c1ccccc1)COC(C)(C)OC2,77.6*,99.9*,/,0.2,-0.6,0
c1cc(CSc2nnc(-c3ccc4c(c3)OCO4)o2)ccn1,87.3*,94.4*,-0.00645,0.1,1.1,0.1
CCOc1cc(-c2cc(-c3ccccc3)nc(N)c2C#N)ccc1O,53.6*,52.2*,0.561,0.5,10.0,0.5
CC(O)CNc1nc2ccccc2n1-c1ncnc2sc3c(c12)CCC3 (stereo unspecified),44.5,38.5,-6.42*,0.6,4.8,0.6
CC(=O)N1CCN(c2ccc(NC(=O)c3ccccc3Br)cc2Cl)CC1,/,/,0.318,/,/,/
O=C(N/N=C/c1ccc(O)cc1)c1ccc(COc2cc(Cl)ccc2Cl)o1,28.9,45.6,-2.21,0.7,0.7,0.5
CN(Cc1ccccc1)S(=O)(=O)c1ccc2c(c1)n(C)c(=O)n2C,4.5,65.1*,-0.188,1,2.5,0.3
CCN(N=Nc1cccc([N+](=O)[O-])c1)c1cccc([N+](=O)[O-])c1,57.7*,30.6,-1.77,0.4,9.3,0.7
Cc1ccc(COn2c(-c3ccc(Cl)cc3Cl)nc3ncccc32)cc1,34.3,82.8*,-5.39*,0.7,8.4,0.2
O=C(NCCCn1ccnc1)Nc1cccc(Cl)c1,100.0*,95.8*,0.24,0,3.2,0
CCOC(=O)/C=C1\SCC(=O)N1Cc1ccc(Br)cc1,/,/,-2.2,/,9.7,/
CN(C)c1ccc(NC(=O)CN2CCN(S(=O)(=O)c3cc(Cl)ccc3Cl)CC2)cc1,-48.9,32.2,-4.12*,1.5,3.5,0.7
CN(C(=O)c1ccncc1)C1CC(C)(C)N(O)C(C)(C)C1,8.4,96.1*,/,0.9,3.4,0
Cc1cccc(NC(=O)CCN2CC(C)OC(C)C2)c1 (stereo unspecified),2.5,72.9*,0.0963,1,10.5,0.3
O=C(Nc1c2c(nn1-c1ccc(F)cc1)CS(=O)(=O)C2)C12CC3CC(CC(C3)C1)C2,12.6,13.5,/,0.9,5.4,0.9
COC(=O)C(NC(=O)c1ccco1)(Nc1nc(C)cs1)C(F)(F)F (stereo unspecified),31.3,32.8,-0.0439,0.7,/,0.7
Cc1nc(SCC(=O)NCC2CCCO2)c2oc3ccccc3c2n1 (stereo unspecified),18.4,52.2*,1.78,0.8,3.6,0.5
COc1cc(C2c3c(n[nH]c3C)C(=O)N2c2ccc(Br)cc2)ccc1O (stereo unspecified),30.9,52.5*,0.6,0.7,8.4,0.5
CCCC(=O)N(c1ccc2oc(=O)sc2c1)S(=O)(=O)c1cccs1,70.9*,99.2*,0.00669,0.3,0.9,0
CCCc1[nH]nc2c1C(c1ccc(OC)c(CSC3=NCCS3)c1)C(C#N)=C(N)O2 (stereo unspecified),57.8*,45.4,-0.267,0.4,3.8,0.5
SMILES,CYP2C9 inhib,CYP2C19 inh,Cav32 inh,CYP2C9 activ,Rev-RRE block,CYP2C19 activ
CC1CCN(C(=S)c2ccc3c(c2)OCO3)CC1,26.8,99.1*,1.44,0.7,1.4,0
CS(=O)(=O)N1CCN(c2c(Cl)cccc2[N+](=O)[O-])CC1,15.4,20.7,-0.532,0.8,-3.3,0.8
N#Cc1c(NC(=O)CSc2nnnn2C2CCCCC2)sc2c1CCCC2,66.6*,43.1,-0.285,0.3,13.3,0.6
O=C(NCCN1CCOCC1)c1cc2c(=O)n3ccccc3nc2n1Cc1ccccc1,43.5,54.8*,-0.0928,0.6,10.5,0.5
COc1cc(/C=C/C(=O)c2ccccc2O)cc(OC)c1OC,/,/,-0.0548,/,/,/
CCOc1ccc(-c2nc(C#N)c(N3CCN(C)CC3)o2)cc1,-18.7,11.5,0.369,1.2,3.4,0.9
COC(=O)Cc1cc(=O)[nH]c(Nc2nc3ccccc3o2)n1,-0.8,10.4,3.46*,1,11.4,0.9
CCOC(=O)N1CCN(S(=O)(=O)c2ccc(C(=O)Nc3sc4c(c3C#N)CCC4)cc2)CC1,74.7*,41.6,/,0.3,-1.4,0.6
Cc1nc(SCc2cccc(F)c2)[nH]c(=O)c1C#N,74.8*,-2.1,-2.28,0.3,0.5,1
Cc1ccc(-c2noc(CCCC(=O)Nc3cccnc3)n2)cc1,34.3,-2.3,0.979,0.7,/,1
OC1CCN(Cc2cccc(Oc3ccccc3)c2)CC1,2.5,11.0,1.02,1,/,0.9
Cc1ccccc1OCC(=O)Nc1cccc(N(C)S(C)(=O)=O)c1,78.6*,68.8*,0.441,0.2,5.0,0.3
CCOc1ccccc1-c1nc(-c2ccc(NC(=O)c3ccc(Br)o3)cc2)no1,-34.5,76.9*,-2.33,1.3,3.7,0.2
CCOC(=O)CN1CC23C=CC(O2)C(C(=O)Nc2ccc(C(C)=O)cc2)C3C1=O (stereo unspecified),5.0,-10.5,0.0437,0.9,7.3,1.1
O=C(CN(Cc1ccccc1)S(=O)(=O)c1ccc2c(c1)OCCO2)Nc1ccc2c(c1)OCCO2,96.0*,43.1,-3.35,0,11.1,0.6
CC1=CC(C#N)(C#N)C(C#N)(C#N)C(c2ccccc2)N1 (stereo unspecified),89.6*,28.0,-2.32,0.1,51.6*,0.7
CN1c2ccccc2C(C)(C)C12C=Cc1cc(O)ccc1O2 (stereo unspecified),61.2*,75.6*,0.094,0.4,14.0,0.2
Cc1cccnc1NC(=O)C1CCN(S(=O)(=O)c2ccc3c(c2)CCC(=O)N3)CC1,25.7,6.3,0.137,0.7,3.0,0.9
N#Cc1c(-c2ccco2)nc(SCC(=O)Nc2ccc(S(N)(=O)=O)cc2)[nH]c1=O,50.4*,-8.9,/,0.5,9.1,1.1
Cc1cc(CN2CCOCC2)c(O)c(C2(C)CCCCC2)c1,44.2,42.5,1.38,0.6,7.1,0.6
Cc1ccc(C)c(NC(=O)CSc2nc3c(c(=O)n2C)SC(C)C3)c1 (stereo unspecified),65.5*,17.3,1.7,0.3,/,0.8
CCOC(=O)c1c(C)n(C)c2ccc(OC)c(NC(=O)CN3CCN(C4CCCCC4)CC3)c12,8.3,-15.5,0.388,0.9,-6.0,1.2
COc1cc(OC)cc(C(=O)NCCCN2CCOCC2)c1,/,/,0.367,/,4.3,/
CCOCCCn1c(SCC(=O)NC(C)(C)C)nc2ccccc2c1=O,10.9,8.0,2.34,0.9,-5.4,0.9

# Screens as filed in PubChem BioAssay.
